Laboratory results: ChEMBL document CHEMBL1128245, “Dual-acting thromboxane receptor antagonist/synthase inhibitors: synthesis and biological properties of [2-substituted-4-(3-pyridyl)-1,3-dioxan-5-yl] alkenoic acids” (J Med Chem, 1995)

Assays:
Canis familiaris [1] = test: Ex vivo TXA2 ([…]) antagonist activity was determined for U-46,619 induced aggregation (dose ratio) after 5 hr of oral dosing (3 mg/kg) in the dog; type: functional, Canis lupus familiaris
Procedure, shortened: (§1)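 Dogs (n = 4) dosed orally, blood sampled at 2, 5, 8 and 24 h. Platelet-rich plasma aggregated with U46619 plus a predetermined threshold ADP concentration (about 0.4–1.2 × 10^-6 M), compared before vs after dosing to give a U46619 dose ratio. ">" marks the maximum achievable ratio at top U46619 (1 × 10^-4 M).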

Canis familiaris [2] = test: Ex vivo TXA2 ([…]) antagonist activity was determined for U-46,619 induced aggregation (dose ratio) after 2 hr of oral dosing (10 mg/kg) in the dog; type: functional, Canis lupus familiaris; procedure, shortened: as §1
Rattus norvegicus [3] = test: Ex vivo TXA2 ([…]) antagonist activity was determined for U-46,619 induced aggregation (dose ratio) after 5 hr of oral dosing (5 mg/kg) in the rat; type: functional
Procedure, shortened: (§2)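 Conscious rats (n = 6) dosed by oral gavage, then anesthetized and bled from the abdominal aorta at 1, 3 or 5 h. Platelet-rich plasma aggregated with U46619 before and after dosing to give a U46619 dose ratio. ">" values mark the maximum dose ratio achievable at the top U46619 concentration (1 × 10^-4 M).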

Rattus norvegicus [4] = test: Ex vivo TXA2 ([…]) antagonist activity was determined for U-46,619 induced aggregation (dose ratio) after 3 hr of oral dosing (10 mg/kg) in the rat; type: functional; procedure, shortened: as §2
Rattus norvegicus [5] = test: Ex vivo TXA2 ([…]) antagonist activity was determined for U-46,619 induced aggregation (dose ratio) after 5 hr of oral dosing (1 mg/kg) in the rat; type: functional; procedure, shortened: as §2
Rattus norvegicus [6] = test: Ex vivo […] (TXA2 synthase) inhibitory activity after 1 hr of oral dosing (5 mg/kg) in the rat; type: functional
Procedure, shortened: (§3)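 Rats (n = 6) gavaged, anesthetized, aortic blood taken at 1, 3 or 5 h after dosing. A blood aliquot was challenged with collagen and TXB2 measured by radioimmunoassay; expressed as % inhibition of TXA2 synthase (±SEM).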

Rattus norvegicus [7] = test: Ex vivo […] (TXA2 synthase) inhibitory activity after 5 hr of oral dosing (3 mg/kg) in the rat; type: functional; procedure, shortened: as §3
Rattus norvegicus [8] = test: Ex vivo […] (TXA2 synthase) inhibitory activity after 3 hr of oral dosing (3 mg/kg) in the rat; type: functional; procedure, shortened: as §3
Prostacyclin synthase = target: T1, Prostacyclin synthase (Homo sapiens, UniProt Q16647); test: In vitro inhibition of Prostaglandin I2 synthase in cultured human endothelial cells
T1 sequence (Q16647 whole entry): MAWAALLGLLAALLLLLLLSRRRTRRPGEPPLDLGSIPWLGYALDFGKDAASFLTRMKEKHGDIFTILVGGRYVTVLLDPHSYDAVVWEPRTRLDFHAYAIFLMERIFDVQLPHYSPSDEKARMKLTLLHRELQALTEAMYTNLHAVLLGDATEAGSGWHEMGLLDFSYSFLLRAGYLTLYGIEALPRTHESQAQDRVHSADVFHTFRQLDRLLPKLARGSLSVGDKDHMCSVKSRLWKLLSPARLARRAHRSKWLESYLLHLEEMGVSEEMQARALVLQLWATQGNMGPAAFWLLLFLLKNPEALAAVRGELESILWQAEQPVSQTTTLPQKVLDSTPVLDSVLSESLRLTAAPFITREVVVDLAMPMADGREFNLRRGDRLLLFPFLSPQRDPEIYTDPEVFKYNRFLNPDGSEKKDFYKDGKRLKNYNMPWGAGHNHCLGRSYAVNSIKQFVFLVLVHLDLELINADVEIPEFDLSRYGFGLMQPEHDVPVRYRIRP

Canis familiaris [9] = test: Ex vivo TXA2 ([…]) antagonist activity was determined for U-46,619 induced aggregation (dose ratio) after 24 hr of oral dosing (10 mg/kg) in the dog; type: functional, Canis lupus familiaris; procedure, shortened: as §1
Canis familiaris [10] = test: Ex vivo TXA2 ([…]) antagonist activity was determined for U-46,619 induced aggregation (dose ratio) after 24 hr of oral dosing (3 mg/kg) in the dog; type: functional, Canis lupus familiaris; procedure, shortened: as §1
Rattus norvegicus [11] = test: Ex vivo […] (TXA2 synthase) inhibitory activity after 5 hr of oral dosing (5 mg/kg) in the rat; type: functional; procedure, shortened: as §3
Rattus norvegicus [12] = test: Ex vivo TXA2 ([…]) antagonist activity was determined for U-46,619 induced aggregation (dose ratio) after 5 hr of oral dosing (3 mg/kg) in the rat; type: functional; procedure, shortened: as §2
Rattus norvegicus [13] = test: Ex vivo […] (TXA2 synthase) inhibitory activity after 1 hr of oral dosing (10 mg/kg) in the rat; type: functional; procedure, shortened: as §3
Rattus norvegicus [14] = test: Ex vivo […] (TXA2 synthase) inhibitory activity after 5 hr of oral dosing (10 mg/kg) in the rat; type: functional; procedure, shortened: as §3
Canis familiaris [15] = test: Ex vivo TXA2 ([…]) antagonist activity was determined for U-46,619 induced aggregation (dose ratio) after 8 hr of oral dosing (3 mg/kg) in the dog; type: functional, Canis lupus familiaris; procedure, shortened: as §1
Canis familiaris [16] = test: Ex vivo TXA2 ([…]) antagonist activity was determined for U-46,619 induced aggregation (dose ratio) after 8 hr of oral dosing (10 mg/kg) in the dog; type: functional, Canis lupus familiaris; procedure, shortened: as §1
Rattus norvegicus [17] = test: Ex vivo TXA2 ([…]) antagonist activity was determined for U-46,619 induced aggregation (dose ratio) after 5 hr of oral dosing (10 mg/kg) in the rat; type: functional; procedure, shortened: as §2
Rattus norvegicus [18] = test: Ex vivo […] (TXA2 synthase) inhibitory activity after 3 hr of oral dosing (5 mg/kg) in the rat; type: functional
Procedure, shortened: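 Conscious rats (n = 6) were gavaged with compound, then anesthetized, and blood was drawn from the abdominal aorta at 1, 3 and 5 h after dosing. A blood aliquot was stimulated with collagen and the TXB2 formed was measured by radioimmunoassay. Results are expressed as % inhibition of TXA2 synthase activity (±SEM).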

Rattus norvegicus [19] = test: Ex vivo TXA2 ([…]) antagonist activity was determined for U-46,619 induced aggregation (dose ratio) after 1 hr of oral dosing (1 mg/kg) in the rat; type: functional; procedure, shortened: as §2
Rattus norvegicus [20] = test: Ex vivo TXA2 ([…]) antagonist activity was determined for U-46,619 induced aggregation (dose ratio) after 3 hr of oral dosing (3 mg/kg) in the rat; type: functional; procedure, shortened: as §2
Rattus norvegicus [21] = test: Ex vivo TXA2 ([…]) antagonist activity was determined for U-46,619 induced aggregation (dose ratio) after 1 hr of oral dosing (10 mg/kg) in the rat; type: functional; procedure, shortened: as §2
Rattus norvegicus [22] = test: Ex vivo TXA2 ([…]) antagonist activity was determined for U-46,619 induced aggregation (dose ratio) after 1 hr of oral dosing (5 mg/kg) in the rat; type: functional; procedure, shortened: as §2
Rattus norvegicus [23] = test: Ex vivo TXA2 ([…]) antagonist activity was determined for U-46,619 induced aggregation (dose ratio) after 3 hr of oral dosing (1 mg/kg) in the rat; type: functional; procedure, shortened: as §2
Rattus norvegicus [24] = test: Ex vivo […] (TXA2 synthase) inhibitory activity after 3 hr of oral dosing (1 mg/kg) in the rat; type: functional; procedure, shortened: as §3
Canis familiaris [25] = test: Ex vivo TXA2 ([…]) antagonist activity was determined for U-46,619 induced aggregation (dose ratio) after 24 hr of oral dosing (1 mg/kg) in the dog; type: functional, Canis lupus familiaris; procedure, shortened: as §1
Rattus norvegicus [26] = test: Ex vivo […] (TXA2 synthase) inhibitory activity after 3 hr of oral dosing (10 mg/kg) in the rat; type: functional; procedure, shortened: as §3
Canis familiaris [27] = test: Ex vivo TXA2 ([…]) antagonist activity was determined for U-46,619 induced aggregation (dose ratio) after 5 hr of oral dosing (10 mg/kg) in the dog; type: functional, Canis lupus familiaris; procedure, shortened: as §1

Cc1ccc(OC(C)(C)C2OCC(C/C=C\CCC(=O)O)C(c3cccnc3)O2)c([N+](=O)[O-])c1 (stereo in doubt; 7x)
Antagonist activity (Canis familiaris [1]): >321 | Antagonist activity (Canis familiaris [2]): >522 | Antagonist activity (Rattus norvegicus [3]): >47 | Antagonist activity (Rattus norvegicus [4]): >71 | Antagonist activity (Rattus norvegicus [5]): >9 | Inhibition (Rattus norvegicus [6]): 92.9% | Inhibition (Rattus norvegicus [7]): 68.3% | Inhibition (Rattus norvegicus [8]): 82.5% | IC50 (Prostacyclin synthase): 28 µM | Antagonist activity (Canis familiaris [9]): >522 | Antagonist activity (Canis familiaris [10]): >281 | Inhibition (Rattus norvegicus [11]): 79.3% | Antagonist activity (Rattus norvegicus [12]): >21 | Inhibition (Rattus norvegicus [13]): 95.6% | Inhibition (Rattus norvegicus [14]): 89% | Antagonist activity (Canis familiaris [15]): >321 | Antagonist activity (Canis familiaris [16]): >522 | Antagonist activity (Rattus norvegicus [17]): >92 | Inhibition (Rattus norvegicus [18]): 89.2% | Antagonist activity (Rattus norvegicus [19]): >21 | Antagonist activity (Rattus norvegicus [20]): >23 | Antagonist activity (Rattus norvegicus [21]): >113 | Antagonist activity (Rattus norvegicus [22]): >60 | Antagonist activity (Rattus norvegicus [23]): >27 | Inhibition (Rattus norvegicus [24]): 38.8% | Antagonist activity (Canis familiaris [25]): >1.4 | Inhibition (Rattus norvegicus [26]): 93.9% | Antagonist activity (Canis familiaris [27]): >522
